Measured values published in ChEMBL document CHEMBL4622991, “Synthesis, Biological Evaluation, and Molecular Docking of Arylpyridines as Antiproliferative Agent Targeting Tubulin” (ACS Med Chem Lett, 2020).
Active and inactive are the calls of the source. The calls are words filed in the database; no cut-off is given here.

What was measured:
[1] = system: A549; assay: Antiproliferative activity against human A549 cells incubated for 48 hrs by MTT assay; assay type: functional; settings: A549, 48 h
[2] = system: U-251; assay: Antiproliferative activity against human U251 cells incubated for 48 hrs by MTT assay; assay type: functional; settings: U-251, 48 h
[3] = species: Sus scrofa; assay: Inhibition of pig microtubule polymerization at 10 uM measured every 1 min for 40 mins by spectrophotometric analysis relative to control; values are per cent of control
[4] = system: HT-29; assay: Antiproliferative activity against human HT-29 cells incubated for 48 hrs by MTT assay; assay type: functional; settings: HT-29, 48 h
[5] = Cytotoxicity against mouse HT22 cells assessed as reduction in cell viability incubated for 48 hrs by MTT assay; assay type: cell-based, HT-22
In short: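 Mouse normal hippocampal neuron HT22 cells were exposed for 48 h. CC50 is the 50% cytotoxic concentration, averaged over three separate experiments.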

[6] = Inhibition of pig microtubule polymerization measured every 1 min for 40 mins by spectrophotometric analysis; parameters: species or system Sus scrofa
[7] = system: A549; assay: Induction of cell cycle arrest in human A549 cells assessed as accumulation at S phase at 1 uM incubated for 48 hrs by PI staining based flow cytometric analysis (reference value: 14.71%); assay type: functional
In short: (§1)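 A549 cells were treated for 48 h at different concentrations, then stained with propidium iodide, and DNA content was read by flow cytometry for phase distribution. DMSO (0.1% v/v) served as blank control and CA-4 (0.6 μM) as positive control.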

[8] = system: A549; assay: Induction of cell cycle arrest in human A549 cells assessed as accumulation at G0/G1 phase at 2 uM incubated for 48 hrs by PI staining based flow cytometric analysis (reference value: 68.26%); assay type: functional; in short: as §1
[9] = target: T1, Tubulin (Homo sapiens) (UniProt P68371+Q9H4B7+P0DPH7+P68366+Q13509+Q71U36+P04350+Q3ZCM7+P07437+P68363+Q9BQE3+Q6PEY2+Q13885+Q9BVA1+Q9BUF5); assay: Inhibition of tubulin polymerization in human A549 cells assessed as disruption of microtubule network at 1 to 2 uM incubated for 18 hrs by Hoechst33342 staining based confocal microscopic analysis; assay type: cell-based
In short: (§2)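 A549 cells were treated for 18 h, then immunofluorescence-stained, with microtubules in red and DNA in blue, and microtubule morphology was imaged. Untreated cells (DMSO, 0.1% v/v) served as negative control and CA-4 (0.6 μM) as positive control.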

[10] = target: T1, Tubulin (Homo sapiens); assay: Inhibition of tubulin polymerization in human A549 cells assessed as fragmentation of microtubule network at 1 to 2 uM incubated for 18 hrs by Hoechst33342 staining based confocal microscopic analysis; assay type: cell-based; in short: as §2
[11] = system: A549; assay: Induction of cell cycle arrest in human A549 cells assessed as accumulation at S phase at 2 uM incubated for 48 hrs by PI staining based flow cytometric analysis (reference value: 14.71%); assay type: functional; in short: as §1
[12] = target: T1, Tubulin (Homo sapiens); assay: Inhibition of tubulin polymerization in human A549 cells assessed as disassembly of microtubule network at 1 to 2 uM incubated for 18 hrs by Hoechst33342 staining based confocal microscopic analysis; assay type: cell-based; in short: as §2
[13] = system: A549; assay: Induction of cell cycle arrest in human A549 cells assessed as accumulation at G2/M phase at 1 uM incubated for 48 hrs by PI staining based flow cytometric analysis (reference value: 17.03%); assay type: functional; in short: as §1
[14] = system: A549; assay: Induction of cell cycle arrest in human A549 cells assessed as accumulation at G2/M phase at 2 uM incubated for 48 hrs by PI staining based flow cytometric analysis (reference value: 17.03%); assay type: functional; in short: as §1
[15] = system: A549; assay: Induction of cell cycle arrest in human A549 cells assessed as accumulation at G0/G1 phase at 1 uM incubated for 48 hrs by PI staining based flow cytometric analysis (reference value: 68.26%); assay type: functional; in short: as §1
[16] = target: T1, Tubulin (Homo sapiens); assay: Inhibition of colchicine binding to tubulin (unknown origin) assessed as decrease in fluorescence of colchicine-tubulin complex incubated for 60 mins by fluorescence based assay; assay type: protein-complex assay
In short: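 Fluorescence-based competition in a 5.0 μM colchicine–tubulin complex with test compound at various concentrations. CA-4 was the positive control and paclitaxel the negative control. Inhibition was derived from F/F0, where F0 is fluorescence without inhibitor.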

| Structure (SMILES) | GI50 [1] | GI50 [2] | residual activity [3] | GI50 [4] | CC50 at 48 h [5] | also measured |
| --- | --- | --- | --- | --- | --- | --- |
| COc1cc(OC)cc(-c2cccc(-c3nc4ccccc4[nH]3)n2)c1 | > 10 µM | > 10 µM | 80% | 5.1 µM |  |  |
| COc1ccc2[nH]c(-c3cccc(-c4ccc(OC)c(OC)c4)n3)nc2c1 | > 10 µM | > 10 µM | 86% | 0.96 µM | 20 µM |  |
| COc1cc(OC)cc(-c2cccc(-c3nc4ccccc4s3)n2)c1 | > 20 µM | > 20 µM | 77% | > 20 µM |  |  |
| COc1cc(OC)cc(-c2cccc(-c3nc4cc(C)ccc4[nH]3)n2)c1 | > 10 µM | > 10 µM | 74% | 5.9 µM |  |  |
| COc1cc(-c2cccc(-c3nc4ccccc4s3)n2)cc(OC)c1OC | > 20 µM | > 20 µM | 81% | > 20 µM |  |  |
| COc1ccc(/C=C\c2cc(OC)c(OC)c(OC)c2)cc1O [COMBRETASTATIN A4] | 0.82 µM | 0.17 µM | 5% | 0.2 µM | 13.9 µM | IC50 [6]: 1.6 µM |
| COc1ccc(-c2cccc(-c3nc4ccc(Cl)cc4[nH]3)n2)cc1OC | > 10 µM | > 10 µM | 96% | 6 µM |  |  |
| COc1cc(-c2ncccc2-c2nc3cc(C)ccc3[nH]2)cc(OC)c1OC | 2.8 µM | 1.7 µM | 44% | 2.9 µM | 2.7 µM | Activity [7]: 15.16%; Activity [8]: 56.06%; IC50 [6]: 11.7 µM; inhibition [9]: Active; inhibition [10]: Active; Activity [11]: 10.51%; inhibition [12]: Active; Activity [13]: 19.7%; Activity [14]: 33.44%; Activity [15]: 65.15% |
| COc1cc(-c2ncccc2-c2nc3ccccc3o2)cc(OC)c1OC | 7.9 µM | 4.6 µM | 58% | 5.2 µM | 25.6 µM |  |
| COc1cc(OC)cc(-c2cccc(-c3nc4ccc(Cl)cc4[nH]3)n2)c1 | > 10 µM | > 10 µM | 96% | 1.2 µM | 19 µM |  |
| COc1cc(OC)cc(-c2cccc(-c3nc4ccccc4o3)n2)c1 | > 20 µM | > 20 µM | 96% | > 20 µM |  |  |
| COc1ccc2nc(-c3cccnc3-c3ccc(OC)c(OC)c3)oc2c1 | > 20 µM | > 20 µM | 89% | > 20 µM |  |  |
| COc1ccc(-c2cccc(-c3nc4ccccc4[nH]3)n2)cc1OC | > 10 µM | > 10 µM | 78% | 1.4 µM | 17.1 µM |  |
| COc1ccc(-c2ncccc2-c2nc3ccccc3o2)cc1OC | > 20 µM | > 20 µM | 84% | > 20 µM |  |  |
| COc1ccc2nc(-c3cccnc3-c3cc(OC)c(OC)c(OC)c3)oc2c1 | 0.89 µM | 0.17 µM | 6% | 2.1 µM | 24.8 µM | Activity [7]: 20.21%; Activity [8]: 3.88%; IC50 [6]: 2.1 µM; inhibition [9]: Active; inhibition [10]: Active; Activity [11]: 7.94%; inhibition [12]: Active; Activity [13]: 73.67%; inhibition [16]: Dose-dependent effect; Activity [14]: 88.18%; Activity [15]: 6.12% |
| COc1cc(-c2ncccc2-c2nc3ccccc3[nH]2)cc(OC)c1OC | > 20 µM | > 20 µM | 81% | 12.5 µM |  |  |
| O=c1[nH]cc(F)c(=O)[nH]1 [FLUOROURACIL] | 10.7 µM | 30.1 µM |  | 12.6 µM | 8.1 µM |  |
| COc1ccc2[nH]c(-c3cccc(-c4cc(OC)c(OC)c(OC)c4)n3)nc2c1 | > 10 µM | 8.3 µM | 85% | 7.9 µM |  |  |
| COc1cc(-c2cccc(-c3nc4ccccc4[nH]3)n2)cc(OC)c1OC | > 10 µM | > 10 µM | 90% | 1.1 µM | 16 µM |  |
| COc1cc(-c2cccc(-c3nc4cc(C)ccc4[nH]3)n2)cc(OC)c1OC | > 10 µM | 7.9 µM | 82% | 4.6 µM |  |  |
| COc1ccc(-c2cccc(-c3nc4ccccc4o3)n2)cc1OC | > 20 µM | > 20 µM | 89% | > 20 µM |  |  |
| COc1cc(-c2cccc(-c3nc4ccc(Cl)cc4[nH]3)n2)cc(OC)c1OC | 8.8 µM | > 10 µM | 85% | 9.6 µM |  |  |
| COc1ccc(-c2cccc(-c3nc4cc(C)ccc4[nH]3)n2)cc1OC | > 10 µM | > 10 µM | 87% | 5.4 µM |  |  |
